Legend:
[1] = Redox potential of compound in Ag/AgCl-NaCl containing phosphate buffer assessed as one electron redox potential at 1 10^-4M by cyclic voltammetric analysis
How it was run: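 Cyclic voltammetry at 25 ± 2 °C in a three-electrode cell: glassy carbon working, platinum wire auxiliary, Ag/AgCl (3 M NaCl) reference. Inhibitor 1×10^-4 M in 0.1 M phosphate buffer pH 7.4. Single cycle at 100 mV s⁻¹. E°′ converted to NHE by adding +198 mV.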

Myeloperoxidase = molecular target: T1, Myeloperoxidase (Homo sapiens, UniProt P05164); test: Inhibition of MPO chlorination activity (unknown origin) assessed as taurine chloramine formation after 5 mins in presence of H2O2/Cl- by HTS method
T1 sequence (P05164 whole entry): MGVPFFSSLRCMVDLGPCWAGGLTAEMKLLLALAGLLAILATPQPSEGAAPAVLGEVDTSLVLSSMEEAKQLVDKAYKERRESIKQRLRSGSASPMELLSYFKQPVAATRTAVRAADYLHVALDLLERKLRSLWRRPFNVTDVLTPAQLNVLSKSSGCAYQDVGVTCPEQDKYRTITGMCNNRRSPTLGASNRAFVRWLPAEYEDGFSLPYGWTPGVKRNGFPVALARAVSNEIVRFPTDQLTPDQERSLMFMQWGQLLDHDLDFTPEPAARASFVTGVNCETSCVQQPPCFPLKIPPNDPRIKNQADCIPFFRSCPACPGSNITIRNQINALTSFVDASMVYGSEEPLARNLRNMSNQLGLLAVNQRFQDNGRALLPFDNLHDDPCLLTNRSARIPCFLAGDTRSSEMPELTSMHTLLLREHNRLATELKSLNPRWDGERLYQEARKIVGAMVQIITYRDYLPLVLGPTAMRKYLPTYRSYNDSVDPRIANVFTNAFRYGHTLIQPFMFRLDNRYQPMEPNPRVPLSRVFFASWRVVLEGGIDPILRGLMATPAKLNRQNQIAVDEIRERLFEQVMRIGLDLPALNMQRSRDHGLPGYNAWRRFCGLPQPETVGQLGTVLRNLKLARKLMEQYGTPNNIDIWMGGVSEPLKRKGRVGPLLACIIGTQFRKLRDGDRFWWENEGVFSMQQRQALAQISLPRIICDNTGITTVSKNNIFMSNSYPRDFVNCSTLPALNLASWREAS
How it was run: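 Recombinant MPO (40 nM) in 10 mM phosphate buffer pH 7.4 with 300 mM NaCl and 15 mM taurine, inhibitor up to 20 μM, 37 °C. Started with H2O2 (100 μM), stopped after 5 min with catalase. Taurine chloramine read with thionitrobenzoic acid at 412 nm. IC50 taken from the concentration curve, no H2O2 = 100% inhibition, no inhibitor = 0%.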

HEK293 = test: Ratio of Ki for human SERT expressed in HEK293 cells to IC50 for MPO chlorination activity (unknown origin); type: cell-based
[2] = molecular target: T2, Myeloperoxidase (Homo sapiens) (UniProt P05164); test: Inhibition of human polymorphonuclear leukocyte MPO assessed as ratio of apparent bi-molecular rate constant for PorFe(4)=O radical reduction to PorFe(4)-OH reduction by stopped-flow spectroscopic analysis
T2 sequence (whole entry): T1 sequence (P05164 whole entry)

[3] = molecular target: Sodium-dependent serotonin transporter (Homo sapiens, UniProt P31645); test: Inhibition of human SERT expressed in HEK293 cells assessed as reduction in [3]5-HT uptake; type: cell-based
How it was run: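 hSERT cDNA in pcDNA3.1, transfected into HEK-293 MSR cells (DMEM, 10% FCS, penicillin/streptomycin, 6 µg/mL Geneticin, 37 °C, 5% CO2). Cells detached with Versene and trypsin/EDTA and seeded into plates. [3H]5-HT uptake measured per an earlier described method, with HEK-293 MSR cells used in place of COS-1. Ki reported.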

[4] = molecular target: T2, Myeloperoxidase (Homo sapiens); test: Inhibition of human polymorphonuclear leukocyte MPO assessed as apparent bi-molecular rate constant for PorFe(4)=O radical reduction for 0.001 to 2.681 secs by stopped-flow spectroscopic analysis
How it was run: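 Purified MPO (purity index A430/A280 ≥0.86) at 8 µM was premixed with 80 µM H2O2. Reaction in 200 mM phosphate, pH 7.4, 25 °C, 2% DMSO final. kobs taken as the mean of ≥3 runs. Second-order constant derived from the slope of kobs versus concentration.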

[5] = molecular target: T2, Myeloperoxidase (Homo sapiens); test: Inhibition of human polymorphonuclear leukocyte MPO assessed as apparent bimolecular rate constant for PorFe(4)-OH reduction for 4.01 to 31.32 secs by stopped-flow spectroscopic analysis
How it was run: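 Single-exponential fits gave kobs, as the mean of ≥3 runs, with substrate at least 5-fold over enzyme. Conditions were 200 mM phosphate, pH 7.4, 25 °C, 2% DMSO final. Apparent second-order constant taken from the slope of kobs versus concentration.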

Chain of Sodium-dependent serotonin transporter (P31645 whole entry): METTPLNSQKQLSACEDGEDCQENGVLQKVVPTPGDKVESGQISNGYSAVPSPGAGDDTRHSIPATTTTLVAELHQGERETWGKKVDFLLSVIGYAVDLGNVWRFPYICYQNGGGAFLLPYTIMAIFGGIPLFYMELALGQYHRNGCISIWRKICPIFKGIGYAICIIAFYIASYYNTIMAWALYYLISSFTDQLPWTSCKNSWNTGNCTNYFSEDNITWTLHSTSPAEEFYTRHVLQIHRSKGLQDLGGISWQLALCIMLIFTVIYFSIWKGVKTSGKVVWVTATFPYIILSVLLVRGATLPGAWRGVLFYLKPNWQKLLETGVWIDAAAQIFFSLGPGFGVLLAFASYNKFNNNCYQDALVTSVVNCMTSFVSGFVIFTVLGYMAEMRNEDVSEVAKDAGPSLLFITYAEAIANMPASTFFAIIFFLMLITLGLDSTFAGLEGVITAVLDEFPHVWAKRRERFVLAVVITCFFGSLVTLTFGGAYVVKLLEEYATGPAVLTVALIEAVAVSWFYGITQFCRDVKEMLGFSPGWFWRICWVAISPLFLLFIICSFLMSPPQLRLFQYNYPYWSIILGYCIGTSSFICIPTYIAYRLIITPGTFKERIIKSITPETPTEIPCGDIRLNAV

COc1ccccc1CCCNCc1cccc(F)c1
Activity [1]: > 1.2 V

Oc1ccccc1CCCNCc1cccc(F)c1
IC50 (Myeloperoxidase): 370 nM | Activity [1]: 820 mV

Oc1ccccc1CCCNCc1ccccc1F
Ratio (HEK293): 51.8 | Ratio [2]: 4070 | Ki [3]: 14000 nM | IC50 (Myeloperoxidase): 270 nM | Activity [1]: 833 mV | Kapp [4]: 5.7 ×10⁶ /M/s | Kapp [5]: 1.4 ×10³ /M/s

Oc1ccccc1CN1CCN(Cc2ccccc2O)CC1
IC50 (Myeloperoxidase): 1400 nM | Activity [1]: 1070 mV

Oc1ccccc1CCCNCc1ccccc1O
Ratio (HEK293): 31.4 | Ratio [2]: 313 | Ki [3]: 11000 nM | IC50 (Myeloperoxidase): 350 nM | Activity [1]: 844 mV | Kapp [4]: 1.5 ×10⁶ /M/s | Kapp [5]: 4.8 ×10³ /M/s

c1ccc(CCCNCc2ccccc2)cc1
Activity [1]: > 1.2 V

Oc1ccccc1CNCCCc1ccccc1
IC50 (Myeloperoxidase): 1200 nM | Activity [1]: 928 mV

Oc1ccccc1CC1CCCNC1 (centres undefined)
IC50 (Myeloperoxidase): > 10000 nM | Activity [1]: 960 mV

O=C1N(Cc2ccccc2)CCCN1Cc1ccccc1
Activity [1]: > 1.2 V

Fc1ccc(CN2CCN(Cc3ccc(F)cc3)CC2)cc1
IC50 (Myeloperoxidase): > 10000 nM | Activity [1]: 1020 mV

COc1ccccc1CCCNCc1ccccc1F
Activity [1]: > 1.2 V

COc1ccccc1CCNCc1ccccc1O
IC50 (Myeloperoxidase): 1850 nM | Activity [1]: 907 mV

Oc1ccccc1CNCCc1ccccc1F
IC50 (Myeloperoxidase): 670 nM | Activity [1]: 948 mV

Oc1ccccc1CNCCc1ccccc1
IC50 (Myeloperoxidase): 700 nM | Activity [1]: 973 mV

Fc1cccc(CN2CCN(Cc3cccc(F)c3)CC2)c1
IC50 (Myeloperoxidase): > 10000 nM | Activity [1]: 1060 mV

COc1ccccc1CCNCc1ccccc1
Activity [1]: > 1.2 V

Oc1ccccc1CNCCc1c[nH]c2ccc(F)cc12
IC50 (Myeloperoxidase): 85 nM | Activity [1]: 902 mV

Oc1ccccc1CCNCc1ccccc1F
IC50 (Myeloperoxidase): 700 nM | Activity [1]: 856 mV

Oc1ccccc1CN1CCCCC1
IC50 (Myeloperoxidase): > 10000 nM | Activity [1]: 953 mV

Oc1ccccc1CCNCc1ccc(F)cc1
IC50 (Myeloperoxidase): 1160 nM | Activity [1]: 865 mV

COc1ccccc1CCNCc1ccccc1F
Activity [1]: > 1.2 V

COc1ccccc1CCCNCc1ccccc1
Activity [1]: > 1.2 V

Oc1ccccc1CCNCc1cccc(F)c1
IC50 (Myeloperoxidase): 660 nM | Activity [1]: 807 mV

c1ccc(CCNCc2ccccc2)cc1
Activity [1]: > 1.2 V

Oc1ccccc1CCNCc1ccccc1O
IC50 (Myeloperoxidase): 650 nM | Activity [1]: 870 mV

COc1ccccc1CCNCc1ccc(F)cc1
Activity [1]: > 1.2 V

Fc1ccccc1CN1CCN(Cc2ccccc2F)CC1
IC50 (Myeloperoxidase): > 10000 nM | Activity [1]: 1100 mV

Fc1ccc2[nH]cc(CCCNCc3ccccc3)c2c1
Ratio (HEK293): 4.1 | Ki [3]: 50 nM

c1ccc(CN2CCN(Cc3ccccc3)CC2)cc1
IC50 (Myeloperoxidase): > 10000 nM | Activity [1]: 996 mV

Oc1ccccc1CCCNCc1ccc(F)cc1
IC50 (Myeloperoxidase): 490 nM | Activity [1]: 869 mV

Oc1ccccc1CNCCCc1c[nH]c2ccc(F)cc12
Ratio (HEK293): 14.8 | Ratio [2]: 4000 | Ki [3]: 800 nM | IC50 (Myeloperoxidase): 54 nM | Activity [1]: 872 mV | Kapp [4]: 1.4 ×10⁷ /M/s | Kapp [5]: 3.5 ×10³ /M/s

COc1ccccc1CCNCc1cccc(F)c1
Activity [1]: > 1.2 V

c1ccc(CN2CCCN(Cc3ccccc3)C2)cc1
Activity [1]: > 1.2 V

COc1ccccc1CCCNCc1ccc(F)cc1
Activity [1]: > 1.2 V

Oc1ccccc1CCCNCc1ccccc1
IC50 (Myeloperoxidase): 360 nM | Activity [1]: 825 mV

Oc1ccccc1CNCCCc1ccccc1F
IC50 (Myeloperoxidase): 370 nM | Activity [1]: 902 mV

COc1ccccc1CCCNCc1ccccc1O
IC50 (Myeloperoxidase): 2500 nM | Activity [1]: 871 mV

Oc1ccccc1CCNCc1ccccc1
IC50 (Myeloperoxidase): 2700 nM | Activity [1]: 897 mV
